# Screening results as filed in PubChem BioAssay.
# Arrestin-AP2 inh = human beta-arrestin and AP2 interaction inhibition; AID 504490; inhibition, % at 10 µM; FITC-arrestin peptide / GST-AP2 beads, flow cytometry; AP2 beta2 appendage carries R879A mutation; 340,000 compounds, 0.31% hits;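 active = inhibition above a set limit, near 3 SD of compounds lacking own fluorescence, cut at about 54% in these data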;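 also: plate controls were DMSO wells for no effect and 5 µM unlabelled arrestin peptide for full effect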
#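 System: GST-AP2 R879A glutathione beads | Also added: FITC-arrestin peptide, 50 nM | Times: 12 min plus 1 h, RT | Signal: Bead flow cytometry, FITC channel | Buffer or medium: PBS with 0.05% Tween 20 and 0.1% BSA | Read-out basis: Percent drop in bead-associated FITC signal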
# HIV Env fusion = inhibitors of HIV Env-mediated cell fusion. HeLa-JRFL Env/CEM21 cell fusion, luciferase. inhibition, % at 12.3 µM. 360,000 compounds, 1.1% hits. AID 651610;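 active = mean replicate inhibition score of at least 50 and every replicate individually at or above 50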;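 also: 0% = plate neutral controls and 100% = maraviroc near 300 nM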
# Glyco luc inh = N-linked glycosylation inhibition | D54 ERlucT glycosylation luciferase reporter, 24 h; percent of 100 nM tunicamycin response | reporter increase, % at 12.5 µM | 360,000 compounds, 0.23% hits | AID 588692;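 active = mean luciferase reporter signal, scaled so untreated is 0 and the glycosylation-blocking control 100, at or above a set limit in every replicate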;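 also: luciferase carries N-glycosylation sites so blocking glycosylation raises the light; 0% = median of neutral control wells and 100% = median of 100 nM tunicamycin wells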
# PfHsp90 yeast 2 = reduces growth (ATP signal) of yeast expressing P. falciparum Hsp90; S. cerevisiae expressing PfHsp90, BacTiter-Glo ATP, 48 h; yeast lacking PDR1 and PDR3 efflux regulators; inhibition, % at 9.4 µM; 310,000 compounds, 0.32% hits; AID 504621;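 active = every replicate shows inhibition above about 80%, whatever the replicate mean, limit read from the data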;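 also: 0% = DMSO neutral controls and 100% = 20 µM radicicol positive controls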
# Rtt109 HAT inh = blocks Candida albicans Rtt109/Vps75 acetyltransferase activity; purified Rtt109/Vps75, ThioGlo CoA-SH fluorescence, 4 h; inhibition, % at 34.9 µM; 330,000 compounds, 0.16% hits; AID 540336;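 active = inhibition of at least 50% in every replicate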
# Target sequence (Q5AAJ8 whole entry, looked up): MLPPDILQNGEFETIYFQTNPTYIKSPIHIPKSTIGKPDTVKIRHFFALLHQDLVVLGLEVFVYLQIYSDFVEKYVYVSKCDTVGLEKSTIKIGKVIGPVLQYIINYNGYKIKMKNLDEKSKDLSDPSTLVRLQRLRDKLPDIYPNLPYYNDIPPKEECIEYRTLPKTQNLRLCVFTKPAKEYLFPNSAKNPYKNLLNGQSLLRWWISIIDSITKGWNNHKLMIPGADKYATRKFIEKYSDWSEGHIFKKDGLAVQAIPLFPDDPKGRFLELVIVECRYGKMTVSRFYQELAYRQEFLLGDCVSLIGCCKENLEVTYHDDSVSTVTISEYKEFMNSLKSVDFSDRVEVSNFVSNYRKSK
# PAX8 inh HTS = lowers PAX8-driven luciferase in RMG-I cells; RMG-I TPO-luciferase reporter, SteadyGlo, 24 h; inhibition, % at 12.6 µM; 360,000 compounds, 1.2% hits;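 active = mean replicate inhibition at least 60% with every replicate also reaching 60%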;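 also: luciferase light reporting Pax8 driven TPO promoter activity; plate controls were median of neutral control wells for no effect and mitoxantrone controls for full effect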
# Numbers without * were called inactive; ? = inconclusive; nt = not tested or not shown; ! = not active in a repeat; [ ] = dose if it differs, or a comment. In the library only some 2.3% were active in any assay of this set; here they are far more common.
SMILES,Arrestin-AP2 inh,HIV Env fusion,Glyco luc inh,PfHsp90 yeast 2,Rtt109 HAT inh,PAX8 inh HTS
CO[C@@H]1CN(C)C(=O)c2ccc(NC(=O)Nc3ccccc3F)cc2OC[C@@H](C)N(S(=O)(=O)CC(F)(F)F)C[C@H]1C,nt,12[16.7 µM],nt,nt,nt,-21
CC1Cc2ccccc2N1C(=O)CSc1nc2c(c(=O)n(C)c(=O)n2C)n1Cc1ccccc1 (stereo not drawn),-1,56*,4,12,-27,nt
COc1ccc(/C=C/C(=O)c2ccc3c4c(cccc24)CC3)cc1OC,19,-6,34*,0,3,-6
CCC(=O)N1[C@H](CO)[C@@H](c2ccc(-c3ccccc3)cc2)[C@H]1CNC(=O)COC,nt,nt,nt,nt,nt,16
CC(/C=N/NC(=O)CSc1nc(C)cc(C)n1)=C\c1ccccc1,1,12,1,-2,-7,-5
COc1ccc(-c2cn(CC[C@H]3CC[C@@H](NC(=O)CCN4CCCCC4)[C@@H](CO)O3)nn2)cc1,nt,-1[16.7 µM],nt,nt,nt,-16
CC[C@@]1(C(=O)OC)N[C@H](CN(C)S(=O)(=O)c2ccccc2)[C@@H]2C(=O)N(Cc3ccccc3)C(=O)[C@@H]21,11,?,0,9,-7,6
COc1ccc2c3c(n(C)c2c1)[C@@H](CO)N(Cc1ccccc1)CC31CCN(C(=O)Nc2cccc(F)c2)CC1,nt,40[16.7 µM],nt,nt,nt,nt
Cn1nnnc1Sc1ncnc2scc(-c3cccc4c3sc3ccccc34)c12,3,?,-3,-39,-3,88*
COc1ccc(NC(=O)Nc2ccc3c(c2)C(=O)N([C@@H](C)CO)C[C@@H](C)[C@H](CN(C)Cc2ccc(C(F)(F)F)cc2)O3)cc1,nt,13[16.7 µM],nt,nt,nt,91*
CCCc1[nH]nc2c1C(Cc1ccccc1)C(C#N)=C(N)O2 (stereo not drawn),19,64*,-3,-7,12,nt
O=C(O)c1cn(-c2ccc(N3CCCC3)c(F)c2)c2c(F)c(F)c(F)cc2c1=O,-24,13,1,106*,4,23
O=[N+]([O-])c1c(Nc2cccc(O)c2)cc(Cl)c2nonc12,16,-111,-11,-7,-10,112*
COc1ccc(CNc2nc3c(c(=O)n(Cc4ccc(Br)cc4)c(=O)n3C)n2C)cc1,-4,23,-8,-40,-7,84*
CC(C)NC(=O)Nc1ccc2c(c1)CC(=O)N([C@@H](C)CO)C[C@@H](C)[C@@H](CN(C)C(=O)Nc1ccccc1)O2,nt,10[16.7 µM],nt,nt,nt,-13
O=C(NC(Nc1nc2ccc([N+](=O)[O-])cc2s1)(C(F)(F)F)C(F)(F)F)c1cccnc1,2,123*,-12,11,nt,93*
Cc1cc(NC(=O)CCC(=O)N(Cc2ccco2)C2(C(=O)NC3CCCC3)CCC(C)CC2)no1 (stereo not drawn),22,7,-3,15,3,6
Cc1ccc(S(=O)(=O)N2CCCCC2)cc1NC(=O)Cn1ncc(Cl)c(Cl)c1=O,25,27,-19,-2,2,99*
C/C=C/c1cnc2c(c1)C(=O)N([C@H](C)CO)C[C@@H](C)[C@@H](CN(C)C(=O)CN1CCOCC1)O2,nt,-10[16.7 µM],nt,nt,nt,nt
COc1cc2c[n+](C)c3c4ccccc4ccc3c2cc1OC,32,36,34*,-41,-1,41
COc1ccc([C@@H](OC(=O)Nc2ccc(SC)cc2)[C@@H](CCO)OC)cc1O,nt,8[16.7 µM],nt,nt,nt,-4
C[C@@H]1CN([C@@H](C)CO)C(=O)c2cc(NC(=O)Nc3ccc(F)cc3)ccc2O[C@@H]1CN(C)C(=O)Nc1cccc2ccccc12,nt,nt,nt,nt,nt,75*
COCC(=O)Nc1ccc2c(c1)[C@H]1C[C@@H](CC(=O)NCc3ccc(-c4ccccc4)cc3)O[C@H](CO)[C@H]1O2,nt,39[16.7 µM],nt,nt,nt,11
COc1ccc(-c2ccc3c(c2)[C@H]2[C@H](CCN2S(=O)(=O)c2ccccc2C)[C@H](CO)N3C)cc1,nt,nt,nt,nt,nt,69*
C[C@H]1CN([C@@H](C)CO)S(=O)(=O)c2ccc(C3=CCCC3)cc2O[C@H]1CN(C)CC1CC1,nt,-10[16.7 µM],nt,nt,nt,nt
SMILES,Arrestin-AP2 inh,HIV Env fusion,Glyco luc inh,PfHsp90 yeast 2,Rtt109 HAT inh,PAX8 inh HTS
COc1ncnc2c1ncn2CCCNCCCN1CCCC1=O,nt,22,0,nt,nt,72*
COc1ccc(NC(=O)N(C)C[C@H]2OCCCC[C@@H](C)Oc3ccc(NS(=O)(=O)c4ccccc4)cc3C(=O)N([C@H](C)CO)C[C@@H]2C)cc1,nt,-25[16.7 µM],nt,nt,nt,-23
O=C(CN1CCOCC1)N[C@@H]1CC[C@@H](CCNS(=O)(=O)c2ccccc2F)O[C@H]1CO,nt,1[16.7 µM],nt,nt,nt,-3
COc1cccc(C(=O)Nc2ccc3c(cc2=O)[C@@H](NC(C)=O)CCc2cc(OC)c(OC)c(OC)c2-3)c1,-8,nt,20,-19,5,nt
C[C@@H]1CN([C@H](C)CO)C(=O)c2cc(-c3ccccc3)cnc2O[C@H]1CN(C)C(=O)c1cccc(F)c1,nt,-8[16.7 µM],nt,nt,nt,nt
COc1ccccc1-c1cc(NC=O)c2ncc(-c3ccc(S(C)(=O)=O)cc3)n2c1,nt,-132,21,nt,nt,63*
CC1Cc2ccccc2N1C(=O)Cn1cc(C(F)(F)F)ccc1=O (stereo not drawn),nt,27,0,nt,nt,7
CC(C)NC(=O)N(C)C[C@@H]1Oc2ccc(NS(=O)(=O)c3cn(C)cn3)cc2CC(=O)N([C@@H](C)CO)C[C@@H]1C,nt,-11[16.7 µM],nt,nt,nt,10
Cc1ccc(S(=O)(=O)N[C@@H]2CC[C@H](CC(=O)NCc3ccccc3F)O[C@H]2CO)cc1,nt,2[16.7 µM],nt,nt,nt,3
CCN(C[C@H]1N[C@@](CC)(C(=O)OC)[C@H]2C(=O)N(Cc3ccccc3)C(=O)[C@@H]12)S(=O)(=O)c1ccc(C)cc1,-7,81*,-1,18,3,14
COc1ccccc1C#Cc1ccc([C@H]2[C@@H](C#N)N(C(=O)C3CCC3)[C@H]2CO)cc1,nt,-1[16.7 µM],nt,nt,nt,64*
CN(C)CC(=O)N1[C@H](C(=O)NC2CCCC2)[C@@H](CO)[C@@H]2Cn3c(ccc(-c4ccc(F)cc4)c3=O)[C@@H]21,nt,nt,nt,nt,nt,0
COc1ccc(S(=O)(=O)N(C)C[C@@H]2Oc3ccc(NC(=O)NC4CCCCC4)cc3CC(=O)N([C@@H](C)CO)C[C@H]2C)cc1,nt,-4[16.7 µM],nt,nt,nt,nt
C[C@H](CO)N1C[C@H](C)[C@H](CN(C)S(=O)(=O)c2ccccc2)Oc2ccc(NS(=O)(=O)c3ccc(Cl)cc3)cc2CC1=O,nt,56*[16.7 µM],nt,nt,nt,9
O=C(NC1CCC1)[C@@H]1[C@@H](CO)[C@@H]2Cn3c(ccc(-c4cncnc4)c3=O)[C@@H]2N1C(=O)NC1CCCC1,nt,nt,nt,nt,nt,4
Cc1noc(C)c1S(=O)(=O)Nc1ccc2c(c1)C(=O)N([C@H](C)CO)C[C@H](C)[C@@H](CN(C)C(=O)Nc1ccc(C(F)(F)F)cc1)OCCCC[C@H](C)O2,nt,44[16.7 µM],nt,nt,nt,86*
O=C(Nc1ccccc1F)N1C[C@H]2[C@@H](c3ccccc31)[C@@H](CO)N2C(=O)C1CCCC1,nt,nt,nt,nt,nt,-52
N#C/C(=C\c1cccnc1)c1nc2ccccc2[nH]1,25,-35,42*,nt,nt,-2
